Reference: publication PMC4968691 (Inorganic chemistry, 2012)
Blank lines part the entries; values can stand above or below the molecule they belong to.

Legend:
[1] = ^177Lu/^64Cu human blood serum competition; assay type: in vitro ADME
Summary of the method: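 Test chelator was labelled with 177Lu or 64Cu in 10 mM NaOAc pH 5.0 for 10 min at ambient temperature. Thawed human serum (750 µL), 300 µL complex and 450 µL PBS were run in triplicate at 37 °C and 550 rpm. Sampling was at 1.5/24 h (177Lu) and 1/20 h (64Cu). Aliquots were PBS-diluted, counted and passed through PD-10 size exclusion, and the PBS eluate was counted as serum-bound. Result is % chelate-bound.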

[2] = ^64Cu biodistribution in healthy nude athymic mice; assay type: in vivo, mouse; conditions: n = 4
Summary of the method: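 Healthy nude athymic mice received the HPLC-purified 64Cu complex by tail vein: ~30 µCi (~3 µg) in 200 µL of 2:1 saline:PBS, pH 7. Mice were killed by CO2 at 15 min, 1, 4 and 24 h (n = 4). Organs were rinsed, air-dried 5 min, weighed and gamma-counted. Counts were background- and decay-corrected, calibrated against 64Cu standards and expressed as %ID/g.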

[3] = ^67Ga/^111In mouse serum competition; assay type: in vitro ADME; conditions: mouse blood serum
Summary of the method: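 Test chelator (0.3 mg/mL) was labelled with 67Ga (NaOAc 10 mM, pH 4) or 111In (pH 5) for 10 min at ambient temperature. Complex was added to thawed mouse serum plus PBS in triplicate and held at ambient temperature. Sampling was at 15 min, 1 h and 2 h (67Ga) and 1 and 24 h (111In). Aliquots were diluted to 2.5 mL PBS, counted and loaded on PD-10. The 3.5 mL PBS eluate, holding protein-bound activity, was counted against pre-load activity.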

[4] = 24 h, with both ^177Lu and ^111In; cited from earlier work

Compound: O=C(O)CN1CCN(CC(=O)O)CCN(CC(=O)O)CCN(CC(=O)O)CC1 [DOTA, 1,4,7,10-tetraazacyclododecane-1,4,7,10-tetraacetic acid]
long-term stability (% chelator-bound radiometal) ([1]; 20 h, 37 °C, 550 rpm, ^64Cu, n = 3): 74%

Compound: O=C(O)CN(CCN(CC(=O)O)Cc1cccc(C(=O)O)n1)Cc1cccc(C(=O)O)n1 [H4octapa]
stable in serum [4]: > 85% | transchelated by serum proteins [4]: < 15%

Compound: O=C([O-])CN(CCN(CC(=O)[O-])CC(=O)[O-])CCN(CC(=O)[O-])CC(=O)[O-].[111In+3].[H+].[H+] [[^111In(DTPA)]^2−]
medium-term stability (% chelator-bound radiometal) ([3]; 1 h, 25 °C, n = 3): 87 (±2) % | long-term stability (% chelator-bound radiometal) ([3]; 24 h, 25 °C, ^111In, n = 3): 88 (±2) %

Next, values leading:

organ uptake, heart ([2]; 4 h post i.v. injection): 3.8 % ID/g | organ uptake, heart ([2]; 24 h post i.v. injection): 3.4 % ID/g | ^111In transchelated by serum proteins ([3]; 24 h, ^111In complex): 35% | ^64Cu transchelated to serum proteins ([1]; 20 h, 37 °C): 2% | ^177Lu transchelated by serum proteins ([1]; 24 h, ^177Lu complex): 54%
Compound: O=C(O)c1cccc(CN(CCN(Cc2cn(Cc3ccccc3)nn2)Cc2cccc(C(=O)O)n2)Cc2cn(Cc3ccccc3)nn2)n1 [H2azapa, N,N′-[1-Benzyl-1,2,3-triazole-4-yl]methyl-N,N′-[6-(carboxy)-pyridin-2-yl]-1,2-diaminoethane]

medium-term stability (% chelator-bound radiometal) ([1]; 1.5 h, 37 °C, 550 rpm, ^177Lu, n = 3): 87.7 (±0.7) % | long-term stability (% chelator-bound radiometal) ([1]; 24 h, 37 °C, 550 rpm, ^177Lu, n = 3): 87 (±2) %
Compound: O=C([O-])CN1CCN(CC(=O)[O-])CCN(CC(=O)[O-])CCN(CC(=O)[O-])CC1.[177Lu+3].[H+] [[^177Lu(DOTA)]^−]
